# Measured values reported in ChEMBL document CHEMBL5053511, “Discovery of a Novel BCL-XL PROTAC Degrader with Enhanced BCL-2 Inhibition” (J Med Chem, 2021).
# Calls of active or inactive are those of the source. The calls are words filed in the database; no cut-off is given here.
# Columns and labels:
# RS4-11 [1] = experiment: Cytotoxicity against human RS4-11 cells assessed as reduction in cell viability measured after 48 hrs by MTS assay; format: functional, cell-based; conditions: RS4-11, 48 h
# MOLT-4 = experiment: Cytotoxicity against human MOLT-4 cells assessed as reduction in cell viability measured after 48 hrs by MTS assay; format: functional, cell-based; conditions: MOLT-4, 48 h
# RS4-11 [2] = experiment: Cytotoxicity against human RS4-11 cells assessed as reduction in cell viability measured after 48 hrs in presence of VHL-032 by MTS assay; format: functional, cell-based; conditions: RS4-11, 48 h
# In short: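 RS4;11 cells were pretreated with 10 µM VHL-032, then exposed to compound for 48 h. Viability was read by MTS; three independent experiments in triplicate.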
# Platelet = experiment: Cytotoxicity against platelets in human PRP assessed as reduction in cell viability measured after 48 hrs by MTS assay; format: cell-based
# In short: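 Washed human platelets from PRP were kept in HEPES Tyrode's buffer with 1 µM PGE1 and 0.2 units/mL apyrase at 2×10^8/mL.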
# [3] = target: T1, von Hippel-Lindau disease tumor suppressor/Bcl-2-like protein 1 (Homo sapiens, UniProt Q07817+P40337); experiment: Binding affinity to Halo-tagged VHL/HiBiT-tagged BCL-XL (unknown origin) expressed in HEK293T cells assessed as ternary complex formation at up to 100000 nM measured after 6 hrs by NanoBRET assay; format: cell-based
# In short: (§1)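 NanoBRET in live HEK 293T cells. Cells were transfected with HaloTag-VHL (1 µg), HiBit-BCL-XL or HiBit-BCL-2 (10 ng) and LgBit (10 ng). After 24 h they were seeded at 2×10^4 per well in Opti-MEM with 4% FBS, with or without HaloTag 618 ligand, and held overnight. Serial compound doses were given for 6 h at 37 °C, then Nano-Glo substrate was added and mBRET ratios read. Mean ± s.e.m. of two experiments in triplicate.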
# Target sequence in this assay (P40337 whole entry, looked up): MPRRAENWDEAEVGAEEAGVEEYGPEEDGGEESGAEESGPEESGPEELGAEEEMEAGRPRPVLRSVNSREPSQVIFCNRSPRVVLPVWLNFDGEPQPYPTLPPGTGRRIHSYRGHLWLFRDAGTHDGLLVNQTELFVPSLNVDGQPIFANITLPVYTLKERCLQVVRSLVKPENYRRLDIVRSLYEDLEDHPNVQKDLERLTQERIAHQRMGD
# Target sequence in this assay (Q07817 whole entry, looked up): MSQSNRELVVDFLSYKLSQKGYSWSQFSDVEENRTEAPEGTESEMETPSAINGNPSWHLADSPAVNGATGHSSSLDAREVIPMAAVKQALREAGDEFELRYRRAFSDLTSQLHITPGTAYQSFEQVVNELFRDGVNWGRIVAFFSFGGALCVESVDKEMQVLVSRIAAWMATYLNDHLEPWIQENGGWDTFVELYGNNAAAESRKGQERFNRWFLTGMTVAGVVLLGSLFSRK
# [4] = target: T2, von Hippel-Lindau disease tumor suppressor/Apoptosis regulator Bcl-2 (Homo sapiens) (UniProt P10415+P40337); experiment: Binding affinity to Halo-tagged VHL/HiBiT-tagged BCL-2 (unknown origin) expressed in HEK293T cells assessed as ternary complex formation at up to 100000 nM measured after 6 hrs by NanoBRET assay; format: cell-based; in short: as §1
# T2 sequence (P10415 whole entry, looked up): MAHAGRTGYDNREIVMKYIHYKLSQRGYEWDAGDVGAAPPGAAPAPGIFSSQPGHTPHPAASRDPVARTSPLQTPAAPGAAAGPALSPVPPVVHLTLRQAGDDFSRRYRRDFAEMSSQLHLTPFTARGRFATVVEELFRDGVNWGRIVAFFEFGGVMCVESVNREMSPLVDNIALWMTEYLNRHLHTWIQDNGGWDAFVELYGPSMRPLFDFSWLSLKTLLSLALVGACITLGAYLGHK
# T2 sequence (P40337 whole entry, looked up): as the sequence (P40337 whole entry, looked up) above
# [5] = target: T1, von Hippel-Lindau disease tumor suppressor/Bcl-2-like protein 1; experiment: Protac activity at VHL/BCL-XL in human RS4-11 cells assessed as decrease in BCL-XL protein level by densitometric analysis; format: cell-based
# In short: (§2)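 MOLT-4 or RS4;11 cells were treated at a range of concentrations for 16 h. BCL-XL was immunoblotted with β-actin loading control, and band densitometry was normalised to β-actin. Mean ± SD of three independent experiments in triplicate.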
# Target sequence in this assay (Q07817 whole entry): as the sequence (Q07817 whole entry, looked up) above
# Target sequence in this assay (P40337 whole entry): as the sequence (P40337 whole entry, looked up) above
# [6] = target: T1, von Hippel-Lindau disease tumor suppressor/Bcl-2-like protein 1; experiment: Protac activity at VHL/BCL-XL in human MOLT-4 cells assessed as induction of BCL-XL degradation measured after 16 hrs by Western blot analysis; format: cell-based; in short: as §2
# Target sequence in this assay (Q07817 whole entry): as the sequence (Q07817 whole entry, looked up) above
# Target sequence in this assay (P40337 whole entry): as the sequence (P40337 whole entry, looked up) above
# [7] = target: T1, von Hippel-Lindau disease tumor suppressor/Bcl-2-like protein 1; experiment: Protac activity at VHL/BCL-XL in human MOLT-4 cells assessed as decrease in BCL-XL protein level by densitometric analysis; format: cell-based; in short: as §2
# Target sequence in this assay (Q07817 whole entry): as the sequence (Q07817 whole entry, looked up) above
# Target sequence in this assay (P40337 whole entry): as the sequence (P40337 whole entry, looked up) above
# [8] = target: T2, von Hippel-Lindau disease tumor suppressor/Apoptosis regulator Bcl-2 (Homo sapiens); experiment: Binding affinity to VHL/BCL-2 in human RS4-11 cells assessed as ternary complex formation at up to 300 nM measured after 12 hrs by immunoprecipitation assay; format: cell-based
# [9] = target: T1, von Hippel-Lindau disease tumor suppressor/Bcl-2-like protein 1; experiment: Binding affinity to VHL/ BCL-XL in human RS4-11 cells assessed as ternary complex formation at up to 300 nM measured after 12 hrs in presence of VHL-032 by immunoprecipitation assay; format: cell-based
# Target sequence in this assay (P40337 whole entry, looked up): as above
# Target sequence in this assay (Q07817 whole entry, looked up): as the sequence (Q07817 whole entry, looked up) above
# [10] = target: T1, von Hippel-Lindau disease tumor suppressor/Bcl-2-like protein 1; experiment: Binding affinity to VHL/ BCL-XL in human RS4-11 cells assessed as ternary complex formation at up to 300 nM measured after 12 hrs by immunoprecipitation assay; format: cell-based
# Target sequence in this assay (P40337 whole entry, looked up): as the sequence (P40337 whole entry, looked up) above
# Target sequence in this assay (Q07817 whole entry, looked up): as the sequence (Q07817 whole entry, looked up) above
# [11] = target: T1, von Hippel-Lindau disease tumor suppressor/Bcl-2-like protein 1; experiment: Protac activity at VHL/BCL-XL in human RS4-11 assessed as decrease in BCL-XL protein level at up to […] measured after 16 hrs by Western blot analysis; in short: as §2
# Target sequence in this assay (P40337 whole entry, looked up): as the sequence (P40337 whole entry, looked up) above
# Target sequence in this assay (Q07817 whole entry, looked up): as the sequence (Q07817 whole entry, looked up) above
# [12] = target: T2, von Hippel-Lindau disease tumor suppressor/Apoptosis regulator Bcl-2 (Homo sapiens); experiment: Binding affinity to VHL/BCL-2 in human RS4-11 cells assessed as ternary complex formation at up to 300 nM measured after 12 hrs in presence of VHL-032 by immunoprecipitation assay; format: cell-based
# [13] = target: T1, von Hippel-Lindau disease tumor suppressor/Bcl-2-like protein 1; experiment: Protac activity at VHL/BCL-XL in human MOLT-4 assessed as decrease in BCL-XL protein level at up to […] measured after 16 hrs by Western blot analysis; in short: as §2
# Target sequence in this assay (P40337 whole entry, looked up): as the sequence (P40337 whole entry, looked up) above
# Target sequence in this assay (Q07817 whole entry, looked up): as the sequence (Q07817 whole entry, looked up) above
# [14] = (§3) Binding affinity to C-terminal His-tagged human BCL-2 (1 to 211 residues) expressed in Escherichia coli/recombinant human VHL (54 to end residues) fused to human N-terminal GST-tagged elongin-C/elongin -B/N-terminal His-tagged CUL2/Rbx1 expressed in baculovirus infected Sf21 insect cells assessed as ternary complex formation at up to 100000 nM measured after 30 mins by AlphaLISA assay
# In short: (§4)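 Cell-free ternary complex AlphaLISA: 6×His-tagged BCL-XL, BCL-2 or MCL-1 (20 nM) mixed with serially diluted compound (4× dilution) and GST-VCB (20 nM) in 25 mM HEPES pH 7.5, 100 mM NaCl, 0.1% BSA, 0.005% Tween 20. After 30 min at room temperature, glutathione donor beads were added for 15 min, then anti-His acceptor beads for 45 min in the dark. Luminescence was plotted against log compound concentration.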
# [15] = target: Apoptosis regulator Bcl-2 (Homo sapiens, UniProt P10415); experiment: Displacement of biotin-tagged MRPEPATIAQELRRIGDEFNA from C-terminal His-tagged human BCL-2 (1` to 211 residues) expressed in Escherichia coli measured after 2 hrs by AlphaScreen assay
# Sequence of Apoptosis regulator Bcl-2 (P10415 whole entry): as the sequence (P10415 whole entry, looked up) above
# In short: (§5)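 AlphaScreen displacement, run with or without VCB. Anti-His acceptor beads were added for 1 h at room temperature, then streptavidin donor beads for 30 min in the dark. Ki was fitted by one-site competitive model from peptide concentration and measured Kd values; reported as mean ± SD of at least two experiments in triplicate.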
# [16] = Binding affinity to human BCL-XL expressed in Escherichia coli/recombinant human VHL (54 to end residues) fused to human N-terminal GST-tagged elongin-C/elongin -B/N-terminal His-tagged CUL2/Rbx1 expressed in baculovirus infected Sf21 insect cells measured after 2 hrs by AlphaScreen assay
# In short: as §5, with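 “VCB. Biotin-Bim (80 nM, for BCL-2) or biotin-Bad (16 nM, for BCL-XL) was combined with serially diluted compound and 6×His protein in 25 mM HEPES pH 7.5, 100 mM NaCl, 0.1% BSA, 0.005% Tween 20.” for “VCB.”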
# [17] = Binding affinity to C-terminal His-tagged human BCL-2 (1 to 211 residues) expressed in Escherichia coli/recombinant human VHL (54 to end residues) fused to human N-terminal GST-tagged elongin-C/elongin -B/N-terminal His-tagged CUL2/Rbx1 expressed in baculovirus infected Sf21 insect cells measured after 2 hrs by AlphaScreen assay
# In short: as §5, with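 “VCB. Biotin-Bim (80 nM, for BCL-2) or biotin-Bad (16 nM, for BCL-XL) was combined with serially diluted compound and 6×His protein in 25 mM HEPES pH 7.5, 100 mM NaCl, 0.1% BSA, 0.005% Tween 20.” for “VCB.”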
# [18] = as §3, with “to” for “to C-terminal His-tagged”, “BCL-XL” for “BCL-2 (1 to 211 residues)”; in short: as §4
# Bcl-2-like protein 1 = Bcl-2-like protein 1 (Homo sapiens, UniProt Q07817); experiment: Displacement of biotin-tagged LWAAQRYGRELRRMSDEFEGSFKGL from human BCL-XL expressed in Escherichia coli measured after 2 hrs by AlphaScreen assay; in short: as §5
# Sequence of Bcl-2-like protein 1 (Q07817 whole entry): as the sequence (Q07817 whole entry, looked up) above
smiles,measurement,setting,value
Cc1ncsc1-c1ccc([C@H](C)NC(=O)[C@@H]2C[C@@H](O)CN2C(=O)[C@@H](NC(=O)CCCCCCCCCCC(=O)NCC2(C)CCC(c3ccc(Cl)cc3)=C(CN3CCN(c4ccc(C(=O)NS(=O)(=O)c5ccc(N[C@H](CCN6CCOCC6)CSc6ccccc6)c(S(=O)(=O)C(F)(F)F)c5)cc4)CC3)C2)C(C)(C)C)cc1 (some centres undefined),IC50,RS4-11 [1],96.3 nM
same,IC50,MOLT-4,112 nM
Cc1ncsc1-c1ccc([C@H](C)NC(=O)[C@@H]2C[C@@H](O)CN2C(=O)[C@@H](NC(=O)CCCCCCCCCC(=O)NCC2(C)CCC(c3ccc(Cl)cc3)=C(CN3CCN(c4ccc(C(=O)NS(=O)(=O)c5ccc(N[C@H](CCN6CCOCC6)CSc6ccccc6)c(S(=O)(=O)C(F)(F)F)c5)cc4)CC3)C2)C(C)(C)C)cc1 (some centres undefined),IC50,RS4-11 [1],29.2 nM
same,IC50,MOLT-4,74.6 nM
Cc1ncsc1-c1ccc([C@H](C)NC(=O)[C@@H]2C[C@@H](O)CN2C(=O)[C@@H](NC(=O)CCCCCCCCC(=O)NCC2(C)CCC(c3ccc(Cl)cc3)=C(CN3CCN(c4ccc(C(=O)NS(=O)(=O)c5ccc(N[C@H](CCN6CCOCC6)CSc6ccccc6)c(S(=O)(=O)C(F)(F)F)c5)cc4)CC3)C2)C(C)(C)C)cc1 (some centres undefined),IC50,RS4-11 [1],23.3 nM
same,IC50,RS4-11 [2],481 nM
same,IC50,Platelet,2900 nM
same,Activity,[3],Active
same,Activity,[4],Active
same,IC50,MOLT-4,32.1 nM
same,DC50,[5],22.6 nM
same,DC50,[6],27.2 nM
same,DC50,[7],31.6 nM
CC1(C)CCC(c2ccc(Cl)cc2)=C(CN2CCN(c3ccc(C(=O)NS(=O)(=O)c4ccc(N[C@H](CCN5CCOCC5)CSc5ccccc5)c(S(=O)(=O)C(F)(F)F)c4)cc3)CC2)C1 [NAVITOCLAX],IC50,Platelet,325 nM
same,Activity,[8],Active
same,Activity,[9],inactive
same,Activity,[10],Active
Cc1ncsc1-c1ccc([C@H](C)NC(=O)[C@@H]2C[C@@H](O)CN2C(=O)[C@@H](NC(=O)CCCCCCCC(=O)NCC2(C)CCC(c3ccc(Cl)cc3)=C(CN3CCN(c4ccc(C(=O)NS(=O)(=O)c5ccc(N[C@H](CCN6CCOCC6)CSc6ccccc6)c(S(=O)(=O)C(F)(F)F)c5)cc4)CC3)C2)C(C)(C)C)cc1 (some centres undefined),IC50,RS4-11 [1],43.7 nM
same,IC50,MOLT-4,125 nM
Cc1ncsc1-c1ccc([C@H](C)NC(=O)[C@@H]2C[C@@H](O)CN2C(=O)[C@@H](NC(=O)CCCCC(=O)NCC2(C)CCC(c3ccc(Cl)cc3)=C(CN3CCN(c4ccc(C(=O)NS(=O)(=O)c5ccc(N[C@H](CCN6CCOCC6)CSc6ccccc6)c(S(=O)(=O)C(F)(F)F)c5)cc4)CC3)C2)C(C)(C)C)cc1 (some centres undefined),IC50,RS4-11 [1],304 nM
same,IC50,MOLT-4,340 nM
Cc1ncsc1-c1ccc([C@H](C)NC(=O)[C@@H]2C[C@@H](O)CN2C(=O)[C@@H](NC(=O)CCCCCC(=O)NCC2(C)CCC(c3ccc(Cl)cc3)=C(CN3CCN(c4ccc(C(=O)NS(=O)(=O)c5ccc(N[C@H](CCN6CCOCC6)CSc6ccccc6)c(S(=O)(=O)C(F)(F)F)c5)cc4)CC3)C2)C(C)(C)C)cc1 (some centres undefined),IC50,MOLT-4,307 nM
Cc1ncsc1-c1ccc([C@H](C)NC(=O)[C@@H]2C[C@H](O)CN2C(=O)[C@@H](NC(=O)CCCCCCCCC(=O)NC[C@]2(C)CCC(c3ccc(Cl)cc3)=C(CN3CCN(c4ccc(C(=O)NS(=O)(=O)c5ccc(N[C@H](CCN6CCOCC6)CSc6ccccc6)c(S(=O)(=O)C(F)(F)F)c5)cc4)CC3)C2)C(C)(C)C)cc1,IC50,RS4-11 [1],328 nM
same,Activity,[3],inactive
same,Activity,[4],inactive
same,Activity,[11],inactive
same,IC50,MOLT-4,821 nM
same,Activity,[9],inactive
same,Activity,[10],Active
same,Activity,[12],inactive
same,Activity,[13],inactive
Cc1ncsc1-c1ccc([C@H](C)NC(=O)[C@@H]2C[C@@H](O)CN2C(=O)[C@@H](NC(=O)CCCCCCCCC(=O)NC[C@@]2(C)CCC(c3ccc(Cl)cc3)=C(CN3CCN(c4ccc(C(=O)NS(=O)(=O)c5ccc(N[C@H](CCN6CCOCC6)CSc6ccccc6)c(S(=O)(=O)C(F)(F)F)c5)cc4)CC3)C2)C(C)(C)C)cc1,IC50,RS4-11 [1],418 nM
same,IC50,RS4-11 [2],1040 nM
same,IC50,Platelet,9850 nM
same,Activity,[14],Active
same,Activity,[3],Active
same,Activity,[4],Active
same,Kd,[15],1.47 nM
same,Kd,[16],0.64 nM
same,IC50,MOLT-4,170 nM
same,DC50,[5],75.2 nM
same,Kd,[17],0.55 nM
same,Activity,[18],Active
same,Ki,Bcl-2-like protein 1,2.75 nM
same,DC50,[7],127 nM
Cc1ncsc1-c1ccc([C@H](C)NC(=O)[C@@H]2C[C@@H](O)CN2C(=O)[C@@H](NC(=O)CCCCCCCCCCCC(=O)NCC2(C)CCC(c3ccc(Cl)cc3)=C(CN3CCN(c4ccc(C(=O)NS(=O)(=O)c5ccc(N[C@H](CCN6CCOCC6)CSc6ccccc6)c(S(=O)(=O)C(F)(F)F)c5)cc4)CC3)C2)C(C)(C)C)cc1 (some centres undefined),IC50,RS4-11 [1],410 nM
same,IC50,MOLT-4,334 nM
Cc1ncsc1-c1ccc([C@H](C)NC(=O)[C@@H]2C[C@@H](O)CN2C(=O)[C@@H](NC(=O)CCCCCCC(=O)NCC2(C)CCC(c3ccc(Cl)cc3)=C(CN3CCN(c4ccc(C(=O)NS(=O)(=O)c5ccc(N[C@H](CCN6CCOCC6)CSc6ccccc6)c(S(=O)(=O)C(F)(F)F)c5)cc4)CC3)C2)C(C)(C)C)cc1 (some centres undefined),IC50,RS4-11 [1],108 nM
same,IC50,MOLT-4,219 nM
